Experiment [1] has as its target Opioid receptors; mu & kappa (Homo sapiens) (UniProt P41145+P35372). Description: Relative affinity for kappa 1 and mu opioid receptors. The experiment is classed as protein assay. The gist of the method: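 Ratio of Ki at KOR, from 3H-U-69,593 competition in guinea pig cerebellum, to Ki at MOR, from 3H-DAMGO competition on hMOR-1 in CHO cells.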
For experiment [2], the target named is T1, Mu-type opioid receptor (Homo sapiens, UniProt P35372). As to the kind of experiment: Efficacy for Opioid receptor mu 1-mediated [35S]GTP-gamma-S incorporation into CHO membrane preparations. In kind it is functional. (In general: GTPγS is a poorly hydrolysed GTP analogue; its binding reports G protein activation.)
Experiment [3] has as its target Opioid receptors; mu & delta (Homo sapiens) (UniProt P41143+P35372). As to the kind of experiment: Relative affinity for delta and mu opioid receptors. The experiment is classed as protein assay.
Experiment [4] has as its target Kappa-type opioid receptor (Cavia porcellus, UniProt P41144). As to the kind of experiment: Displacement of 3H-U-69,593 from Opioid receptor kappa 1 in guinea pig cerebellum preparation. In kind it is tissue-based.
For experiment [5], the target named is Delta-type opioid receptor (Homo sapiens, UniProt P41143). Description: Displacement of [3H]diprenorphine from human Opioid receptor delta 1 epressing HEK293 cells. In kind it is cell-based. The method in brief:
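Human DOR-1 stably transfected into HEK-293 cells; competition binding against 3H-diprenorphine. Mean ± SD of duplicate measurements.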
(In a radioligand displacement assay an active substance lowers the binding of a labelled ligand.)

In experiment [6] the target is T1, Mu-type opioid receptor. As to the kind of experiment: Displacement of [3H]DAMGO from human Opioid receptor mu 1 expressing CHO cells. In kind it is cell-based.
Experiment [7] addresses T1, Mu-type opioid receptor. As to the kind of experiment: Compound tested at 10 uM for the ability to induce Opioid receptor mu 1-mediated binding of [35S]GTP-gamma-S to G proteins in CHO membrane preparations. The experiment is classed as functional, cell membranes. The method in brief: (§1)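 Human MOR-1 stably transfected into CHO cells; membrane preparations incubated with GDP and test compound at 10 µM. Specific [35S]GTP-γ-S binding to G proteins is expressed as a percentage of DAMGO-induced specific binding. Mean ± SD of quadruplicate measurements.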

For experiment [8], the target named is T1, Mu-type opioid receptor. Description: Specific binding of GTP-gamma -35S to G proteins in CHO membrane preparation stably transfected with human Opioid receptor mu 1 in the presence of GDP and 10 uM compound. In kind it is cell membranes. The method in brief:
as §1

T1 sequence (P35372 whole entry): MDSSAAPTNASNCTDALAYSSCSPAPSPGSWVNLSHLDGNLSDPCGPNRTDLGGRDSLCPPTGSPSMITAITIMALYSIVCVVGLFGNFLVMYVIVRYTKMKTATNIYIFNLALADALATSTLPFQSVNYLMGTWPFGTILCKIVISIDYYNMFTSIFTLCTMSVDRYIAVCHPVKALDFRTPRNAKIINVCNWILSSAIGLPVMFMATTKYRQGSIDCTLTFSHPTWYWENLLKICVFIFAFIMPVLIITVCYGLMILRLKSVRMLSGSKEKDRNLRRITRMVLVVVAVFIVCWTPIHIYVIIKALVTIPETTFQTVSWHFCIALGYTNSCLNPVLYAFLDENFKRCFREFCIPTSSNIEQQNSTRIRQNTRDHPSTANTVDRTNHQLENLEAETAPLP
Opioid receptors; mu & kappa (Homo sapiens), sequence (P35372 whole entry, looked up): as the sequence (P35372 whole entry) above
Opioid receptors; mu & kappa (Homo sapiens), sequence (P41145 whole entry, looked up): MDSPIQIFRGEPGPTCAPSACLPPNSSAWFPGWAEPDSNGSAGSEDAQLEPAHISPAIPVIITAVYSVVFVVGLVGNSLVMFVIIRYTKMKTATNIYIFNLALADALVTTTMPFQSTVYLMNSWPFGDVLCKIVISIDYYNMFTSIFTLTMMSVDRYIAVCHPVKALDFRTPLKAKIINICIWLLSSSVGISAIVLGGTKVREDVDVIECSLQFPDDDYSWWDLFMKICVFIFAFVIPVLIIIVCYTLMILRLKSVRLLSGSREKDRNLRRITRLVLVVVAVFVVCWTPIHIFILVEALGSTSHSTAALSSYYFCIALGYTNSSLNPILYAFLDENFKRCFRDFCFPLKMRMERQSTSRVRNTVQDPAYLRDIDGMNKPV
Opioid receptors; mu & delta (Homo sapiens), sequence (P35372 whole entry, looked up): as the sequence (P35372 whole entry) above
Opioid receptors; mu & delta (Homo sapiens), sequence (P41143 whole entry, looked up): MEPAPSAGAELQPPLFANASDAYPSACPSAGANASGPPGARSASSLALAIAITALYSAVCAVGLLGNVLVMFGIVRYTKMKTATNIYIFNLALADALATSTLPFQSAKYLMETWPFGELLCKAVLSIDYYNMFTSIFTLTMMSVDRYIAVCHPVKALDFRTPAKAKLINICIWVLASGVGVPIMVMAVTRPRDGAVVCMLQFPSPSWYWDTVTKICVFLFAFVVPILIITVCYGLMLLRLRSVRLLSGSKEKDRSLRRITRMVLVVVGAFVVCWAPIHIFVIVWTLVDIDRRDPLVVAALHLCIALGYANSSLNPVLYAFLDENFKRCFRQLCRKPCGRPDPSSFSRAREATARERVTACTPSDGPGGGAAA
Delta-type opioid receptor, sequence (P41143 whole entry): as the sequence (P41143 whole entry, looked up) above
Kappa-type opioid receptor, sequence (P41144 whole entry): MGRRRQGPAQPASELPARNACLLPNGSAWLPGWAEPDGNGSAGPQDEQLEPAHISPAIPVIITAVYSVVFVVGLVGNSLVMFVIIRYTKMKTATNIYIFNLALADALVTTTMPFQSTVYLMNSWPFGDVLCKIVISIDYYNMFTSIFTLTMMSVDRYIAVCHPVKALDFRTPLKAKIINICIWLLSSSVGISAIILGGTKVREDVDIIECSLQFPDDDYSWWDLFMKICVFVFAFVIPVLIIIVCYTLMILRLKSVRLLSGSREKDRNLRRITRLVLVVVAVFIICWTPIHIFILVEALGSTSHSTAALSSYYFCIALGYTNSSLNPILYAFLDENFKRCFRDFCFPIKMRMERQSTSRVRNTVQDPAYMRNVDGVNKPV

For the molecule `NC(=O)[C@H](Cc1ccccc1)NC(=O)[C@H](Cc1ccccc1)NC(=O)[C@H]1CCCN1C(=O)[C@@H](N)Cc1ccccc1`, the values for the Ratio in experiment [1] and in experiment [3] were […] and […], respectively. This molecule also gave a GTP-gamma35S bound on Mu-type opioid receptor [2] of 100%.
With `Cc1cc(O)cc(C)c1C[C@H](N)[C@@H](O)C/C=C/[C@@H](O)[C@H](Cc1ccccc1)C(=O)NCCc1ccccc1`, the values for the Ratio in experiment [1] and in experiment [3] were 94 and 190, respectively. Besides, the Ki in experiment [4] amounted to 60 nM; in experiment [5], 119 nM; on Mu-type opioid receptor [6], 0.64 nM. For the same molecule, the GTP-gamma35S bound at Mu-type opioid receptor [2] stood at 52%.
Take `Cc1cc(O)cc(C)c1C[C@H](N)[C@H](O)C/C=C/[C@@H](O)[C@@H](Cc1ccccc1)C(=O)N[C@@H](Cc1ccccc1)C(N)=O`: the Ratio in experiment [1] came to 16; in experiment [3], 53. Besides, the Ki in experiment [4] is 25 nM; in experiment [5] it was 85 nM; on Mu-type opioid receptor [6], 1.6 nM. This molecule also registered a GTP-gamma35S bound on Mu-type opioid receptor [2] of 43%.
On to `Cc1cc(O)cc(C)c1C[C@H](N)[C@@H](O)C/C=C/[C@H](O)[C@@H](Cc1ccccc1)C(=O)OCCc1ccccc1`, for which the Ki is 56 nM in experiment [5] and 0.24 nM at Mu-type opioid receptor [6]. Moreover, at Mu-type opioid receptor [2], the GTP-gamma35S bound is 79%. For the same molecule, a half-maximal effect on Mu-type opioid receptor [7] (EC50) was put at 4.2 nM.
As for `Cc1cc(O)cc(C)c1C[C@H](N)[C@@H](O)C/C=C/[C@H](O)[C@@H](Cc1ccccc1)C(=O)NCCc1ccccc1`, the Ratio in experiment [1] is 140; in experiment [3], 340. Besides, the Ki in experiment [4] was found to be 42 nM; in experiment [5] it was 99 nM; on Mu-type opioid receptor [6], 0.29 nM. This molecule registered a GTP-gamma35S bound at Mu-type opioid receptor [2] of 40%.
Regarding `NC(=O)[C@H](Cc1ccccc1)NC(=O)[C@H](Cc1ccccc1)NC(=O)[C@@H]1CCCN1C(=O)[C@@H](N)Cc1ccccc1`, the figures for the Ki (in experiment [4]; in experiment [5] (hek293); on Mu-type opioid receptor [6] (cho)) were 10400 nM, […] and 0.69 nM, respectively. Also, the EC50 on Mu-type opioid receptor [7] is 31 nM.
Take `Cc1cc(O)cc(C)c1C[C@H](N)[C@H](O)C/C=C/[C@H](O)[C@@H](Cc1ccccc1)C(=O)NCCc1ccccc1`: the results for the Ratio in experiment [1] and in experiment [3] were 210 and 510, respectively. In addition, the Ki was 51 nM in experiment [4], 123 nM in experiment [5] and 0.24 nM on Mu-type opioid receptor [6]. Further, the GTP-gamma35S bound at Mu-type opioid receptor [2] is 49%. Moreover, on Mu-type opioid receptor [7], the EC50 was determined as 49 nM.
In the case of `Cc1cc(O)cc(C)c1C[C@H](N)[C@@H](O)C/C=C/[C@@H](O)[C@@H](Cc1ccccc1)C(=O)N[C@@H](Cc1ccccc1)C(N)=O`, the Ratio was 49 in experiment [1] and 86 in experiment [3]. Also, the Ki in experiment [4] came to 21 nM; in experiment [5], 36 nM; at Mu-type opioid receptor [6], 0.42 nM. On Mu-type opioid receptor [2], this molecule returned a GTP-gamma35S bound of 75%. The molecule also showed an EC50 on Mu-type opioid receptor [7] of 7.9 nM.
For the molecule `Cc1cc(O)cc(C)c1C[C@H](N)[C@@H](O)C/C=C/[C@H](O)[C@@H](Cc1ccccc1)C(=O)O[C@H](CO)Cc1ccccc1`, the Ratio was 190 in experiment [1] and 39 in experiment [3]. For the same molecule, the Ki in experiment [4] was 85 nM; in experiment [5], 17 nM; on Mu-type opioid receptor [6], 0.44 nM. In addition, the GTP-gamma35S bound at Mu-type opioid receptor [8] came out at 62%.
Regarding `Cc1cc(O)cc(C)c1C[C@H](N)[C@@H](O)C/C=C/[C@H](O)[C@@H](Cc1ccccc1)C(=O)O[C@@H](Cc1ccccc1)C(N)=O`, the Ratio is 280 in experiment [1] and 46 in experiment [3]. Further, the Ki in experiment [4] was determined as 126 nM; in experiment [5], 21 nM. The GTP-gamma35S bound at Mu-type opioid receptor [2] was 47%.
In the case of `Cc1cc(O)cc(C)c1C[C@H](N)[C@@H](O)C/C=C/[C@H](O)[C@@H](Cc1ccccc1)C(=O)N[C@@H](Cc1ccccc1)C(N)=O`, the Ratio turned out to be 130 in experiment [1] and 230 in experiment [3]. The Ki in experiment [4] turned out to be 22 nM; in experiment [5] it was 40 nM; at Mu-type opioid receptor [6], 0.17 nM. The molecule also gave a GTP-gamma35S bound at Mu-type opioid receptor [2] of 35%.
For `Cc1cc(O)cc(C)c1C[C@H](N)[C@@H](O)C/C=C/[C@@H](O)[C@@H](Cc1ccccc1)C(=O)NCCc1ccccc1`, the Ratio was 170 in experiment [1] and 70 in experiment [3]. In addition, the inhibition constant (Ki) was found to be 64 nM in experiment [4], 26 nM in experiment [5] and 0.37 nM at Mu-type opioid receptor [6]. For the same molecule, the GTP-gamma35S bound at Mu-type opioid receptor [2] was 48%.
Take `Cc1cc(O)cc(C)c1C[C@H](N)[C@H](O)C/C=C/[C@H](O)[C@@H](Cc1ccccc1)C(=O)N[C@@H](Cc1ccccc1)C(N)=O`: the values for the Ratio in experiment [1] and in experiment [3] were 13 and 38, respectively. The Ki in experiment [4] was found to be 15 nM; in experiment [5] it was 46 nM; on Mu-type opioid receptor [6], 1.2 nM. At Mu-type opioid receptor [2], this molecule came in with a GTP-gamma35S bound of 14%.
As to `Cc1cc(O)cc(C)c1C[C@H](N)[C@H](O)C/C=C/[C@@H](O)[C@@H](Cc1ccccc1)C(=O)NCCc1ccccc1`, the Ratio in experiment [1] is 96; in experiment [3], 91. For the same molecule, the Ki in experiment [4] came to 69 nM; in experiment [5], 66 nM; on Mu-type opioid receptor [6] it was 0.72 nM. Besides, the GTP-gamma35S bound on Mu-type opioid receptor [2] turned out to be 27%.
In the case of `Cc1cc(O)cc(C)c1C[C@H](N)[C@@H](O)C/C=C/[C@@H](O)[C@H](Cc1ccccc1)C(=O)N[C@@H](Cc1ccccc1)C(N)=O`, the Ratio in experiment [1] stood at 41; in experiment [3], 190. For the same molecule, the Ki was found to be 50 nM in experiment [4], 230 nM in experiment [5] and 1.2 nM at Mu-type opioid receptor [6]. On Mu-type opioid receptor [2], this molecule registered a GTP-gamma35S bound of 32%.
Turning to `Cc1cc(O)cc(C)c1C[C@H](N)[C@@H](O)C/C=C/[C@H](O)[C@@H](Cc1ccccc1)C(=O)N[C@H](CO)Cc1ccccc1`, the Ratio in experiment [1] worked out at 430; in experiment [3], 340. Further, the figures for the Ki (in experiment [4]; in experiment [5]; on Mu-type opioid receptor [6]) were 69 nM, 54 nM and 0.16 nM, respectively. In addition, the GTP-gamma35S bound at Mu-type opioid receptor [2] is 44%.

As a reminder, the Ki is a measure of affinity in units of concentration, obtained from inhibition or displacement. The low end stands for higher affinity, the high end for lower affinity. A word on the EC50: it is the midpoint of the concentration-response curve. Read a low EC50 as greater potency.

These data come from ChEMBL document CHEMBL1145973 (J Med Chem, 2003).
